Drug uptake data for two molecules are collected here from ChEMBL document CHEMBL4020824, “Discovery of Potent and Orally Bioavailable Dihydropyrazole GPR40 Agonists” (J Med Chem, 2018).

Assay type in all cases: ADME, microsome
For series [1], the system named is Liver. Kind of series: Drug level in human liver microsomes treated with 2-((4S,5S)-1-(4-((1-(2-Fluoro-5-methoxyphenyl)piperidin-4-yl)-oxy)phenyl)-4-methyl-3-(trifluoromethyl)-4,5-dihydro-1H-pyrazol-5-yl)acetic acid at 1 to 3 uM incubated for 20 mins in presence of NADPH measured after 90 mins by LC/MS/MS analysis. In a few lines:
(§1)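 Human or rat liver microsomal incubations. The read-outs were % parent remaining, % D-ring dealkylation metabolites, % GSH adducts, and half-life (min). The metabolites followed were CYP450-mediated oxidative de-alkylation products (phenols) and GSH conjugates.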

Series [2] has as its system Liver. Description: Drug level in rat liver microsomes treated with 2-((4S,5S)-1-(4-((1-(2-Fluoro-5-methoxyphenyl)piperidin-4-yl)-oxy)phenyl)-4-methyl-3-(trifluoromethyl)-4,5-dihydro-1H-pyrazol-5-yl)acetic acid at 1 to 3 uM incubated for 20 mins in presence of NADPH measured after 90 mins by LC/MS/MS analysis. An outline of the steps: as §1
In general terms: Liver microsomes are a subcellular fraction often used to study metabolism.

The subject of series [3] is Liver. Kind of series: Drug level in human liver microsomes treated with 2-((4S,5S)-1-(4-(((3R,4R)-1-(5-Chloro-2-methoxypyridin-4-yl)-3-methylpiperidin-4-yl)oxy)phenyl)-4-methyl-3-(trifluoromethyl)-4,5-dihydro-1H-pyrazol-5-yl)acetic acid at 1 to 3 uM incubated for 20 mins in presence of NADPH measured after 90 mins by LC/MS/MS analysis. An outline of the steps: as §1

In series [4] the test system is Liver. Description: Drug level in rat liver microsomes treated with 2-((4S,5S)-1-(4-(((3R,4R)-1-(5-Chloro-2-methoxypyridin-4-yl)-3-methylpiperidin-4-yl)oxy)phenyl)-4-methyl-3-(trifluoromethyl)-4,5-dihydro-1H-pyrazol-5-yl)acetic acid at 1 to 3 uM incubated for 20 mins in presence of NADPH measured after 90 mins by LC/MS/MS analysis. An outline of the steps: as §1

As to `C[C@@H]1C(C(F)(F)F)=NN(c2ccc(OC3CCN(c4cc(O)ccc4F)CC3)cc2)[C@H]1CC(=O)O`, the Drug uptake entry in the series on Liver [1] and with Liver [2] was “Metabolite_Detected” each time.
For the molecule `C[C@@H]1CN(c2cc(O)ncc2Cl)CC[C@H]1Oc1ccc(N2N=C(C(F)(F)F)[C@@H](C)[C@@H]2CC(=O)O)cc1`, the Drug uptake result with Liver [3] and in the series with Liver [4] was “Metabolite_Detected” in each case.
